Measurements: article PMC12676294 (ACS Omega, 2025)

Assay: Potentiometric titration: protonation constants of the ligands
Assay type: physicochemical
Conditions: T = 25.0 °C; I = 0.1 M KNO3
Summary of the method: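 Ligand (about 1 mM, 16 mL) with 5–9 mM HClO4 titrated with carbonate-free NaOH (about 0.1 M) under argon with stirring, at 25.0 ± 0.1 °C in 0.1 M KNO3. Glass electrode calibrated as an H+ concentration probe by Gran's method; pKw fixed at 13.78. Points accepted at drift <0.5 mV/min, pH 2–12, 55–130 points per dataset. Stepwise constants were refined from the titration curves.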

## NC(=O)CN1CCNC(=O)c2cccc(n2)C(=O)NCCN(CC(N)=O)CC1 [Py2am, 2-[9-(Carbamoylmethyl)-2,13-dioxo-3,6,9,12,18-pentaazabicyclo[12.3.1]octadeca-1(17),14(18),15-trien-6-yl]acetamide]
  Stepwise protonation constant Log K, HL: 5.1 (1)
